# Assay outcomes: PubChem BioAssay, several laboratories
# Shown are actives, neighbours in structure and some others; about 1.4% of the full set was active somewhere.
# Diaph act CS: counter-screen for diaphorase-based assays: diaphorase activators and chemical reducers; Diaphorase/resazurin coupled assay, resorufin fluorescence, 16 min; stronger effect = higher value; 1 = vehicle wells, 0 = NADH-free wells; activation factor at 20 µM; 190,000 tested, 0.005% active; AID 1229;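 active means diaphorase activity raised at least twofold by the compound at 20 µM; inactive means activation factor below 2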
#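 Material: purified diaphorase enzyme from Clostridium kluyveri / Medium: HEPES pH 7.4 buffer with MgCl2 and Tween 20 / Schedule: enzyme reaction of 16 min at room temperature / Measured by: resorufin fluorescence, excitation 544 nm, emission 590 nm / Evaluation: rise in resorufin formation, marking diaphorase activation or chemical reduction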
# HKDC1 inh: blocks human hexokinase HKDC1 activity; Q2TB90; recombinant HKDC1, G6PDH/diaphorase resazurin coupled fluorescence; inhibition, % at 20 µM; 340,000 tested, 0.16% active; AID 493160;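 active means inhibition above about 35% when tested at 20 µM, limit read from the data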;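 further: plate controls were DMSO wells with enzyme for no effect and DMSO wells lacking enzyme for full effect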
#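 Material – in-house recombinant HK5 (HKDC1) enzyme · Quantity – HKDC1 at 5 µg/mL · Buffer or medium – pH 8.0 Tris buffer with 10 mM MgCl2 · Reagent – glucose with 1 mM ATP · Dosing – single 20 µM dose · Times – reaction time 90 min, room temperature, protected from light · Technique – resorufin fluorescence at 613 nm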
# ATG4B inhibitor: inhibitors of human ATG4B cysteine protease | Q9Y4P1 | ATG4B cleavage of LC3-PLA2, NBD-HPC fluorescence, 1 h | inhibition, % at 8.33 µM | 340,000 tested, 0.51% active; in the data active means inhibition above about 40%
# Target sequence (Q9Y4P1 whole entry, looked up): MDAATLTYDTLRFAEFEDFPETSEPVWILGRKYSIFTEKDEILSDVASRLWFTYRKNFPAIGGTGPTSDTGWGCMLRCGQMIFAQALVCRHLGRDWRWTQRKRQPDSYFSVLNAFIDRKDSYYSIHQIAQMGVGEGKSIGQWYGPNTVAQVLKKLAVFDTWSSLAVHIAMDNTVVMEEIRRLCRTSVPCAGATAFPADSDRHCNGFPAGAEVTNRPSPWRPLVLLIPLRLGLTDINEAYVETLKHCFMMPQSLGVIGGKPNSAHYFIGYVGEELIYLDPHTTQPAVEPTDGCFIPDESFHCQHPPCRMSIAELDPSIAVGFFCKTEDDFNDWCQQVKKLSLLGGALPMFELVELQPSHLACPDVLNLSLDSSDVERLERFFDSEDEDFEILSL
# CTSL1 counter: blocks F. hepatica cathepsin L1 in PFM18AAP counter-screen; recombinant F. hepatica cathepsin L1, Z-Leu-Arg-MCA fluorescence; inhibition, % at 5.96 µM; 300,000 tested, 0.49% active;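 active means inhibition above the mean of all tested compounds plus 3 SD, set per screening campaign, cut at about 17% in these data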;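 further: 0% = plate median of test compound wells and 100% = 1 µM Z-Phe-Ala-diazomethylketone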
# Diaphorase inh: inhibits diaphorase or chemically oxidizes, flagging diaphorase assay artifacts. diaphorase resazurin-to-resorufin fluorescence, NADH, 16 min; bacterial (C. kluyveri) enzyme, not human. inhibition, % at 20 µM. 190,000 tested, 0.69% active. AID 1217;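 active means primary screen inhibition at 20 µM above a set limit, cut at about 50% in these data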;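 further: plate controls were DMSO with full reaction for no effect and wells lacking NADH for full effect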
#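 System: Diaphorase enzyme from Clostridium kluyveri | Amount: Enzyme working solution with 0.14 U/mL diaphorase | Benchmarks: No-NADH positive control and DMSO neutral control | Signal: Fluorescence of resorufin formed from resazurin, Ex 544/Em 590 nm | Schedule: 16-min room-temperature incubation before reading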
# ATG4B confirm: ATG4B (human) inhibition, single-dose confirmed. ATG4B protease fluorescent substrate cleavage assay. 320 tested, 92% active. inhibition, % at 8.33 µM. shares compounds with ATG4B inhibitor; in the data active means inhibition above about 39%
# PLA2 counter: inhibits human PLA2, flagging false ATG4B inhibitors. shares compounds with ATG4B inhibitor. purified PLA2, NBD-C6-HPC fluorescence, 45 min. inhibition, % at 8.33 µM. 1,600 tested, 66% active. AID 588402; in the data active means inhibition above about 50%
# Target sequence (P04054 whole entry, looked up): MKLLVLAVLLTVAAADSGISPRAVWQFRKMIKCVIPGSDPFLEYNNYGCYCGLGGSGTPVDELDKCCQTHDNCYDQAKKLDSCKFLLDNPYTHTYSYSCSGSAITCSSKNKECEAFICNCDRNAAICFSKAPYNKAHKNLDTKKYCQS
# Numbers without * were called inactive; . = no result given.
SMILES,Diaph act CS,HKDC1 inh,ATG4B inhibitor,CTSL1 counter,Diaphorase inh,PLA2 counter,others
Cc1cc(C)cc(C(=O)Nc2ccc(N3CCN(C(=O)c4ccco4)CC3)cc2)c1,.,-3,8,2,.,.,
COc1ccc(CNc2ccc(-c3ccccc3OC)nn2)cc1,0.8,-4,48*,4,22,3,
N#C/C(=C\c1ccc(-c2ccccc2[N+](=O)[O-])o1)C(=O)Nc1nc(-c2cccs2)cs1,0.7,3,67*,5,32,76*,
O=C(NCc1ccc(F)cc1)Nc1cccc(Cl)c1,0.9,-9,67*,7,7,73*,
COC(=O)c1sc2nc3c(c(-c4cccs4)c2c1N)CCCC3,0.9,3,32,3,10,.,
Cc1sc(NC(=O)C2=COCCO2)c(C(N)=O)c1C,.,-2,1,5,.,.,
O=C(O/N=C1/CCSc2ccccc21)c1ccccc1,0.9,-3,42*,12,5,37,ATG4B confirm=72*
O=C(COc1ccccc1[N+](=O)[O-])Nc1ccccc1N1CCCC1,0.7,15,50*,-1,32,58*,
COc1cc(C2Nc3cc(Cl)c(S(N)(=O)=O)cc3S(=O)(=O)N2)ccc1OCc1ccccc1 (stereo not given),0.9,13,84*,0,15,85*,
CNC(=O)Nc1cccc(-c2cc(-c3c(Cl)cccc3Cl)no2)c1,.,2,59*,0,.,65*,
O=C(NCc1ccco1)C1CCCN1C(=O)Nc1ccc(Br)cc1 (stereo not given),.,-5,-2,.,.,.,
COC(=O)c1sc(C(F)(F)F)c(-c2ccccc2)c1S(=O)(=O)N1CCOCC1,.,-3,-2,.,.,.,
CCN(C[C@H]1N[C@@](CC)(C(=O)OC)[C@H]2C(=O)N(Cc3ccccc3)C(=O)[C@@H]12)S(=O)(=O)c1ccc(C(C)(C)C)cc1,.,-4,-2,.,.,.,
C#CCOCCOCCOCCNc1nc(N2CCN(C(=O)CCCCCCCCCCNC(=O)[C@H](CCCCN)n3cc(C[C@@H](C)CC)nn3)CC2)nc(N2CCN(C(=O)CCCCCCCCCCNC(=O)[C@H](CCCCN)n3cc(C[C@@H](C)CC)nn3)CC2)n1,.,4,80*,4,.,78*,
Cc1cn(CC(=O)NCCN2CCOCC2)c(=O)[nH]c1=O,.,-4,-3,.,.,.,
CCC(C)(C)C1CCc2c(sc(NC(=O)c3ccccc3C(=O)O)c2C#N)C1 (stereo not given),.,8,71*,5,.,87*,
N#Cc1c(-c2ccccc2)nc(SCC(=O)N2c3ccccc3Sc3ccccc32)[nH]c1=O,.,11,57*,5,.,59*,
CCN(CC(=O)Nc1c(F)cccc1F)C(=O)c1ccc(OCc2c(C)noc2C)cc1,.,-1,-6,.,.,.,
COc1ccc(/C=C2/C(=O)N(Cc3ccccc3)N=C2C)cc1,0.8,15,2,0,21,.,
COc1ccc(-c2n[nH]c(C(F)(F)F)c2-c2cc3ccccc3o2)c(O)c1,0.8,0,58*,4,20,46,ATG4B confirm=64*
C/C(=N\NC(=O)C1CCCC1)c1ccc(Cl)cc1,.,-3,-1,.,.,.,
Cc1onc(-c2ccccc2Cl)c1C(=O)NC(=S)NCC(=O)c1ccccc1,0.9,11,45*,7,14,47,
CSc1nc(N2CCOCC2)c2c3c(sc2n1)CCC3,0.8,6,49*,-4,18,50*,
Cc1ccc(C(=O)Oc2ccc(/C=C3\C(=N)N4N=C(N5CCOCC5)SC4=NC3=O)cc2)cc1,.,12,-3,-3,.,.,
O=C(O)c1cccc(NC(=S)N/N=C/c2ccccc2OCc2cccc(Br)c2)c1,0.4,7,47*,.,57*,54*,
SMILES,Diaph act CS,HKDC1 inh,ATG4B inhibitor,CTSL1 counter,Diaphorase inh,PLA2 counter,others
S=C(Nc1ccccc1Oc1ccccc1)Nc1cccc(Cl)c1Cl,1,3,88*,0,3,95*,
CN(C)c1nc(NCc2ccccc2)nc(N/N=C/c2ccccc2F)n1,.,.,.,10,.,.,
COc1c(Br)cc(C(N)=O)cc1OCc1ccccc1,0.8,-5,67*,0,22,72*,
O=C(O)c1ccc(N/N=C/c2ccc(OC(=O)c3ccccc3Cl)cc2)cc1,0.8,9,94*,2,21,96*,
Cc1ccc(S(=O)(=O)Nc2ccc3c4c(cccc24)CC3)c(C)c1,.,0,63*,-3,.,78*,
O=C(COC(=O)CCc1nc2ccccc2c(=O)[nH]1)Nc1ccccc1OC(F)F,.,-7,9,.,.,.,
COC(=O)c1sc(N(C)C)c(C#N)c1-c1ccccc1,.,-2,44*,1,.,40,ATG4B confirm=64*
COCCN(C(=O)CCSc1ccc(F)cc1)c1c(N)n(Cc2ccccc2)c(=O)[nH]c1=O,.,4,-7,.,.,.,
O=C(NCc1ccc(F)cc1)Nc1ccc(Cl)cc1,1,-4,46*,3,-1,54*,
Cc1ccccc1NC(=S)NCc1cccn1C,0.9,-4,-10,0,14,.,
Cn1c(-c2c(N)n(CCCc3ccccc3)c3nc4ccccc4nc23)nc2ccccc21,0.9,-3,42*,.,15,52*,
CC(C)(C)OC(=O)NN1CC(=O)N2[C@@H](Cc3c([nH]c4ccccc34)C2(C)C)C1=O,.,0,1,0,.,.,
CC(C)c1ccc(NC2CCCN(C(=O)c3n[nH]c4c3CCC4)C2)cc1 (stereo not given),.,5,55*,3,.,43,ATG4B confirm=60*
COC(=O)c1cccc(NC(=S)Nc2ccccc2Cl)c1,.,0,0,-2,.,.,
O=C(Nc1nc(-c2ccc(Cl)cc2)cs1)NC1CCCCC1,0.9,2,64*,1,11,73*,
O=C(NC(=S)Nc1ccc(Cc2ccncc2)cc1)c1ccccc1Cl,1,-7,19,6,-2,.,
Cc1[nH]n(-c2ccccc2)c(=O)c1/C=N/NC(=O)c1ccc(O)cc1O,.,-9,-1,2,.,.,
COc1ccc(CCn2c(C)cc(C(=O)CN3C(=O)C(=O)N(Cc4ccco4)C3=O)c2C)cc1,.,3,0,.,.,.,
COc1ccc(-c2c(C#N)sc(C(N)=O)c2-c2ccc(OC)cc2)cc1,.,1,82*,3,.,85*,
O=C(NNC(=O)c1cc(-c2ccc(Cl)cc2)nc2ccccc12)c1csc(N2CCOCC2)n1,.,-1,-15,-4,.,.,
CCOC(=O)C1(CCCc2ccccc2)CCN(C(=O)c2cc(C)nn2CC)CC1,.,-5,-2,1,.,.,
COC(=O)c1cc(NC(=O)c2ccccc2)c(=O)oc1C,1,-2,1,2,0,.,
